Test system: MS2 coat protein
Assay: apparent Kd, MS2 coat protein; higher = weaker binding; RNA-MaP array; FMN 200 µM where present
Summary of the method: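 Binding was read on Illumina sequencing-chip clusters where stalled E. coli RNA polymerase had transcribed each design. A titration of SNAP-549-labelled MS2 coat protein began at 0.7 or 1.5 nM and doubled to 3 µM, once without ligand and once with constant ligand, in 100 mM Tris-HCl pH 7.5, 80 mM KCl, 4 mM MgCl2, BSA, DTT, yeast tRNA and Tween-20. The apparent Kd is the median of filtered per-cluster binding-curve fits, based on green signal normalised to red-channel RNA signal and control-cluster median Fmax.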

[1] = designed as: OFF switch for flavin mononucleotide, no ligand
[2] = ligand present: flavin mononucleotide, designed as: OFF switch for flavin mononucleotide
[3] = designed as: ON switch for flavin mononucleotide, no ligand
[4] = ligand present: flavin mononucleotide, designed as: ON switch for flavin mononucleotide

| Sequence | apparent Kd [1] [nM] | apparent Kd [2] [nM] | apparent Kd [3] [nM] | apparent Kd [4] [nM] |
| --- | --- | --- | --- | --- |
| CAGGUCUGAGGAUAUCCAUCUUCCUACAUGAGGAUCACCCAUGUUUCCCUCUGGGUUUUCGGAGAAGGCAGUUUUU | 263 | 226 |  |  |
| AGUCGGAGCAGAGGAUAUAUACAUGAGGAUCACCCAUGUAAAUGAAUAAGCUGGAAACAGCAAGUAUAGAAGGCUGCUCCGACA | 14.5 | 16.2 |  |  |
| AAUAGGCUCGCGCAGGAUAUGGAUCAUUCCACAUGAGGAUCACCCAUGUUAAGGAGCCCUUGCAUCCAGAAGGGUGUUGGUCUUU |  |  | 35.7 | 13.1 |
| GUCAGCUCGUGAGGAUAUACAACACUCCUUCGGCAGUGUAUUAAGAUCACAUGAGGAUCACCCAUGUAGAAGGCACGAGCUGAU | 14.8 | 201 |  |  |
| GUCGUGUGAGGAUAUGGAUAGACGCAGUGACAGUCAGCGACCUAGAAGGCACAUGAGGAUCACCCAUGUAUGUG | 47.2 | 100 |  |  |
| GCCAGAGCAGGAUAUUCAAUAAUCCACAUGAGGAUCACCCAUGUCCAGCGAAAGCUGGAGGGAGAAGGGCUCUGGC | 94.2 | 35.1 |  |  |
| GUGCUCGUGUAAGGAUAUGCAGCCGUUUCGGCUGCAGAAGGUACUAUAAUACAUGAGGAUCACCCAUGUCUCUAUUGUUUGGUG |  |  | 120 | 153 |
| GUCUACCUAGGAUAUACAUGAGGAUCACCCAUGUACAGUUUCGUCUAGGGAUACUCGCGUAGAAGGAGGUAGAU | 32.2 | 22.9 |  |  |
| UAUAUAUAGUAAGGAUAUGUAUUAAUUUUAUCAACAGAAGGUACUGACAUGAGGAUCACCCAUGUUUUAGUGUGGGCAUGUAGA | 84 | 109 |  |  |
| UUAUUAUGUGUAGGAUAUGCAUAUUCUUAUUAUGCAGAAGGACAUGAGGAUCACCCAUGUAUAUUAUUAUUAUAUAUUAUAUAU | 14.6 | 13.1 |  |  |
| GUUCUGCCUCCUGCCGGAACAUGAGGAUCACCCAUGUUGCCUGAGGAUAUCCUAUGGCGUCCACAGGAGAAGGCAGGCAGCAUA | 18.6 | 19.6 |  |  |
| CCGGGACAUGAGGAUCACCCAUGUUUCGUUUGUAGUAAAACACAGGAUAUGAUGAAACAGGUUUCUCAGAAGGGUGUUCCGAAA |  |  | 81.3 | 55.3 |
| UUCCAACGAGGAUAUCGAUGGUGGAACAUGAGGAUCACCCAUGUAUGAGAUAUUGUAGUUCGAGAAGGCGUUCAGU | 36.9 | 32.2 |  |  |
| GGGCGGAAUACAUGAGGAUCACCCAUGUCAGAAAGGGUAAUCAGAAGGUACUAUUAGAGAAAGAGUAAGGAUAUGAAUCCGCCC |  |  | 906 | 158 |
| GUAGCAUACCGAGGAUAUUCAGGGCGUGGAUAUACAUGAGGAUCACCCAUGUGGCGGAAGCCUAGGGAGAAGGCGGGCUGCUUC |  |  | 24.6 | 19.9 |
| CGGUACUUAGGAUAUACAUGAGGAUCACCCAUGUAGAGAAGGUGGGUGCCGUCCUGUAGUAGAAGGAAGAAUCG | 46.9 | 55.8 |  |  |
| UACAUGAGGAUCACCCAUGUUUUGUCGUGUAUGGUAUUUAUCUAGGAUAUCAAGUUGUUUAUUUAUGAGAAGGAGAAUAUUAAU | 34.3 | 38.1 |  |  |
| AAUGUUGGAGGAUAUACGCGAGUGCUCAGUUGGCCCGGUCGACAUGAGGAUCACCCAUGUAGAAGGCCGACGCU | 14.4 | 16.9 |  |  |
| AUCGGUCCGUAGAAGGGUGACAUGAGGAUCACCCAUGUGCCGUGGGCAUUUAUGCCUCCACGGCCACAGGAUAUACGGAGUUGA |  |  | 54 | 36.8 |
| UUUAGUUCAGGAUAUGUAGAUUUUAACAUGAGGAUCACCCAUGUAGAUCCUGAAUUAACUACAGAAGGGAACAUUC | 17.1 | 44.2 |  |  |
| UUCCCAAGUGCAGGAUAUGCUUCACCGACCUCAGCAGAAGGGCACAUGAGGAUCACCCAUGUGGCAAAAGUACACAGCAAGCUG | 7.74 | 11 |  |  |
| AGACUGCGUAGAAUUAGCAGCCGGCAGGAUAUGACAUGAGGAUCACCCAUGUGAACUCCAUUGGGUCAGAAGGGCCACGACACA | 21.8 | 147 |  |  |
| UGUUGUUUCAAGAAGGAUGUGUAUUUGUAUUCCAUAGGAUAUUGAGAAAUAGUUGCUCAAGUAUACAUGAGGAUCACCCAUGUU |  |  | 14.2 | 9.98 |
| GAUAGGACAGAGAAGGUACGUGCUAGAGAUACUAGCAAAAUACCUCAACAUGAGGAUCACCCAUGUAAGGAUAUCUGUCCUAUC | 5.7 | 6.19 |  |  |
| AUAAUUUUAUAUAUCUUAUUUAUCAGAAGGCAUAACAUGAGGAUCACCCAUGUAUAUUAUUGUUAUGAGGAUAUGAUUUAGUUA | 10.1 | 58.3 |  |  |
| UUUAUGUCAGGAUAUACAUGAGGAUCACCCAUGUAUAUCUUAAAAUAUACAUGGGUAUGUAGAAGGGACCUCCU | 86.5 | 77.1 |  |  |
| GUGAAGUAAGGAUAUAGUGGAAAAGAUAAGGUAUGAGAGUUCUAGAAGGUACAUGAGGAUCACCCAUGUUAGGG | 301 | 186 |  |  |
| UUUUAACAUGAGGAUCACCCAUGUCGUUCAAAUCAAGGAUAUCAGACGUGUACACACGCCUGAGAAGGUGAAGCUC |  |  | 51.1 | 132 |

| Sequence | apparent Kd [1] [nM] | apparent Kd [2] [nM] | apparent Kd [3] [nM] | apparent Kd [4] [nM] |
| --- | --- | --- | --- | --- |
| AAAAAACAUGAGGAUCACCCAUGUCAGGAUAUCGUAAAAAAAAAAAAAAAAAAAAAUGCGAGAAGGGACUGGAA | 87.4 | 125 |  |  |
| UGUUGUAUUACAGGAUAUCUAAUAUUUUUAUUUAGAGAAGGGUAUUCACAUGAGGAUCACCCAUGUAUAUACGAGGAAGUUGUG |  |  | 34.3 | 38.1 |
| GGAUGACAAAGUCAUCCAAAUCGAACAUGAGGAUCACCCAUGUAGGAUAUGCUACACAAAGUGUAGCAGAAGGACAUGUGCUUU | 42.2 | 258 |  |  |
| AGUGGCCGAGGAUAUACGGACGUGUCGCCGGGUGUCGUGGGACAUGAGGAUCACCCAUGUAGAAGGUGGUUGUU | 170 | 219 |  |  |
| GUUUAUUAUUAGAAGGUGCCAGCGAGAGCUGCACAUGAGGAUCACCCAUGUUGUCGGUGACGACGCAAGGAUAUGGUGGUGGAU |  |  | 300 | 91.5 |
| GUCAGCUCGUGAGGAUAUACAUCACUGCUUCGGCAGUGUAUUAAGACUACAUGAGGAUCACCCAUGUAGAAGGCACGAGCUGAU | 17.4 | 17.9 |  |  |
| GUUUGAUGAGGAUAUCGAGGUUAGUACAUGAGGAUCACCCAUGUUAUCCAGGUGUCGGUUCGAGAAGGUAUUGGAC | 18.4 | 38.1 |  |  |
| UAUUAGCUAGGAUAUACAUGAGGAUCACCCAUGUCACGGGUCCACUCGUCCUAUGCGUGUAGAAGGAGCGACCC | 20.6 | 22.4 |  |  |
| AAAUUGUGAGGAUAUUCGAUGUACUCGGAGACGAGUAUAUCGGAGAAGGCACAUGAGGAUCACCCAUGUUCCUU | 17.6 | 92.6 |  |  |
| UGAUAGGACAGAGGAUAUACGUGCUAGAGAUACUAGCAAAGUUUCCUCACAUGAGGAUCACCCAUGUAGAAGGCUGUCCUAUCU | 24.9 | 521 |  |  |
| UCGACGAAAGUCGAACGAUGUAGCAGAAGGACAUGAGGAUCACCCAUGUCAGCUGUAACAGCCAUGUAGGAUAUGCUACAUCGG | 4.43 | 5.37 |  |  |
| AUUAGUAUCUAGGAUAUCUAGUACAUAGUAUCUAGAGAAGGAGAUACAUGAGGAUCACCCAUGUUCUGUGAUCU | 204 | 44.4 |  |  |
| GUGACGAAUGUAGGAUAUGCUGAGGAAUACUCAGCAGAAGGACAUGAGGAUCACCCAUGUCAUCCUUAUAAUAAAUAACGUCAC | 12.6 | 18.1 |  |  |
| GUUUUGUAAGAGAAGGAGGACUUCAUGAGGAUCACCCAUGUGUUAGUACUUAGGAUAUUUGACAACAUGAGGAUCACCCAUGUC |  |  | 57.8 | 57.9 |
| UGGCUACAUGAGGAUCACCCAUGUCAGGAUAUGCCGUCGGAUUGCCUUCGUCGUUCGGGUAGAAGGGACUGCGG | 24.6 | 24.1 |  |  |
| UUUACUUACGAAGGAUAUGGUUACAUGAGGAUCACCCAUGUAUGUAUAUUGAUCUAGUAUUUUAACCAGAAGGUCGUGAUUUUU | 34.4 | 46.6 |  |  |
| GGUUGACAAAGUCAACCUAAACGAACAUGAGGAUCACCCAUGUAGGAUAUGCUACUCAAAGAGUAGCAGAAGGACAUGUGCCUU | 37.6 | 273 |  |  |
| AGCUACGUUUCGUAGCAGCUAGGUGAGGAUAUUCAAAUUUUCACAUGAGGAUCACCCAUGUAUGUGAAGAAGGCGCCUAGAAAG |  |  | 9.58 | 5.44 |
| CCCGGCGUGACGCUACACCGAGAGCAGGAUAUUCCGCCGUGAUCUACAUGAGGAUCACCCAUGUGGAAGAAGGGCUACACAAAA | 8.94 | 37.5 |  |  |
| AUAAUACAUGAGGAUCACCCAUGUAAUUUAACUUGUAAGAUCAAGGAUAUCAGCUCGAAUAGAGCUGAGAAGGUGAUCACAUGU |  |  | 169 | 295 |
| GCUGACGAUGUAGGAUAUCUCGACGAUAAGUCGAGAGAAGGACAUGAGGAUCACCCAUGUAAACUCACGUCAGCGAGGAAACUC | 16.1 | 17.2 |  |  |
| GAAUUCUCAGGAUAUGUGCGAAGUUACAUGAGGAUCACCCAUGUUAGCCCGUGUCUUUGAGCAGAAGGGAGAGGCU | 14 | 13.6 |  |  |
| GACGUACAUGAGGAUCACCCAUGUACAAACGUACAAGGAUAUGUGUGGAAACCGUACUAUACAGAAGGUGUUUGUC |  |  | 14.3 | 14.1 |
| GCCAGAGGAGGAUAUCUAAUAUAUCACAUGAGGAUCACCCAUGUCCAGCGAAAGCUGGAGGGAGAAGGCCUCUGGC | 149 | 29.8 |  |  |
| UUUAUUAAUUAAUAUAAUAAGAUCACAUGAGGAUCACCCAUGUAGGAUAUCAGCUCGAUUAGAGCUGAGAAGGACAUAAUUAUA | 34.8 | 110 |  |  |
| AUCAGCUCGUCAGGAUAUACGUCACUGCGUCAGCAGUGUGGUAAGAUCACAUGAGGAUCACCCAUGUAGAAGGGACGAGCUGAA | 14.3 | 267 |  |  |
| UGAUAGGACAGAGGAUAUACGUGCUAGAGAUACUAGCAAAAUUAAAUAACAUGAGGAUCACCCAUGUAGAAGGCUGUCCUAUCU | 5.01 | 7.01 |  |  |
